Laboratory results from ChEMBL document CHEMBL1143315, “Investigation of ketone warheads as alternatives to the nitrile for preparation of potent and selective cathepsin K inhibitors” (Bioorg Med Chem Lett, 2009).

Experiments:
Homo sapiens [1] = organism: Homo sapiens; assay: Selectivity ratio of IC50 for human cathepsin L to IC50 for humanized rabbit cathepsin K
Homo sapiens [2] = organism: Homo sapiens; assay: Selectivity ratio of IC50 for human cathepsin S to IC50 for humanized rabbit cathepsin K
Cathepsin K = Cathepsin K (Homo sapiens, UniProt P43235); assay: Inhibition of humanized rabbit cathepsin K
Homo sapiens [3] = organism: Homo sapiens; assay: Selectivity ratio of IC50 for human cathepsin B to IC50 for humanized rabbit cathepsin K
[4] = Clearance in rat at 2 to 5 mg/kg, iv; assay type: ADME, organism-based; parameters: dose 2-5 mg/kg, route intravenous; conditions: in vivo
How it was run: (§1)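 Rats were given a single IV dose of 2–5 mg/kg in 60% PEG 200. Half-life (t1/2) and clearance (Cl, mL/min/kg) were taken from the plasma profile. Where two distinct phases were seen, separate t1/2a and terminal t1/2b values were calculated.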

[5] = Half life in rat at 2 to 5 mg/kg, iv; assay type: ADME, organism-based; parameters: dose 2-5 mg/kg, route intravenous; conditions: in vivo; how it was run: as §1
Rattus norvegicus = organism: Rattus norvegicus; assay: Metabolic stability in rat hepatocytes assessed as compound remaining after 2 hrs
[6] = Terminal half life in rat at 2 to 5 mg/kg, iv; assay type: ADME, organism-based; parameters: dose 2-5 mg/kg, route intravenous; conditions: in vivo, read-out: beta t1/2 (converted); how it was run: as §1
[7] = Primary phase half life in rat at 2 to 5 mg/kg, iv; assay type: ADME, organism-based; parameters: dose 2-5 mg/kg, route intravenous; conditions: in vivo, read-out: alphat1/2 (converted); how it was run: as §1

| Structure (SMILES) | Ratio IC50 (Homo sapiens [1]) | Ratio IC50 (Homo sapiens [2]) | IC50 (Cathepsin K) | Ratio IC50 (Homo sapiens [3]) | clearance [4] | half-life [5] | remaining at 2 h (Rattus norvegicus) | half-life [6] | half-life [7] |
| --- | --- | --- | --- | --- | --- | --- | --- | --- | --- |
| CC(C)(F)C[C@H](N[C@@H](c1ccc(-c2ccc(S(C)(=O)=O)cc2)cc1)C(F)(F)F)C(=O)NC1CN(S(=O)(=O)c2ccccn2)CC1=O (stereo not given in full) |  |  | 85 nM |  | 43 mL/min/kg | 1.3 h |  |  |  |
| CC(C)(F)C[C@H](N[C@@H](c1ccc(-c2ccc(S(C)(=O)=O)cc2)cc1)C(F)(F)F)C(=O)NC1CCN(S(=O)(=O)c2ccccn2)CC1=O (stereo not given in full) | 621 | 22 | 5.7 nM | 232 | 24 mL/min/kg | 0.6 h |  |  |  |
| COC(=O)N1CC(=O)C(NC(=O)[C@H](CC(C)(C)F)N[C@@H](c2ccc(-c3ccc(S(C)(=O)=O)cc3)cc2)C(F)(F)F)C1 (stereo not given in full) |  |  | 4.3 nM |  | 40 mL/min/kg | 2.8 h |  |  |  |
| CC(C)(F)C[C@H](N[C@@H](c1ccc(-c2ccc(S(C)(=O)=O)cc2)cc1)C(F)(F)F)C(=O)NC1CN(C(=O)OC(C)(C)C)CC1=O (stereo not given in full) | 403 | 29 | 3.9 nM | 27 |  |  |  |  |  |
| CC(C)(F)C[C@H](N[C@@H](c1ccc(-c2ccc(S(C)(=O)=O)cc2)cc1)C(F)(F)F)C(=O)NC1CCCN(S(=O)(=O)c2ccccn2)CC1=O (stereo in doubt; 10) [listing 1 of 2 here] | > 1000 | 54 |  | > 1000 |  |  |  |  |  |
| CCOC(=O)N1CCCC(NC(=O)[C@H](CC(C)(C)F)N[C@@H](c2ccc(-c3ccc(S(C)(=O)=O)cc3)cc2)C(F)(F)F)C(=O)C1 (stereo not given in full) | > 185 | 46 | 54 nM | > 185 |  |  |  |  |  |
| CC(=O)N1CC(=O)C(NC(=O)[C@H](CC(C)(C)F)N[C@@H](c2ccc(-c3ccc(S(C)(=O)=O)cc3)cc2)C(F)(F)F)C1 (stereo not given in full) | > 1000 | 604 | 4.2 nM | > 1000 | 67 mL/min/kg | 1.2 h |  |  |  |
| CCOC(=O)N1CC(=O)C(NC(=O)[C@H](CC(C)(C)F)N[C@@H](c2ccc(-c3ccc(S(C)(=O)=O)cc3)cc2)C(F)(F)F)C1 (stereo not given in full) |  |  | 1.6 nM |  | 53 mL/min/kg | 2.1 h |  |  |  |
| CC(C)(F)C[C@H](N[C@@H](c1ccc(-c2ccc(S(C)(=O)=O)cc2)cc1)C(F)(F)F)C(=O)NC1CN(C(=O)NS(=O)(=O)c2ccccc2)CC1=O (stereo not given in full) | > 147 | > 6 | 68 nM | 9 |  |  |  |  |  |
| CC(C)(F)C[C@H](N[C@@H](c1ccc(-c2ccc(S(C)(=O)=O)cc2)cc1)C(F)(F)F)C(=O)NC1CCCN(S(=O)(=O)c2cccc[n+]2[O-])CC1=O (stereo not given in full) | 984 | 33 | 2.6 nM | > 1000 |  |  |  |  |  |
| CC(C)(F)C[C@H](N[C@@H](c1ccc(-c2ccc(S(C)(=O)=O)cc2)cc1)C(F)(F)F)C(=O)NC1CCCN(S(=O)(=O)c2ccccn2)CC1=O (stereo in doubt; 11) [listing 2 of 2 here] | 681 | 35 |  | > 1000 |  |  |  |  |  |
| COC(=O)NCC(=O)CNC(=O)[C@H](CC(C)(C)F)N[C@@H](c1ccc(-c2ccc(S(C)(=O)=O)cc2)cc1)C(F)(F)F | 152 | 38 | 45 nM | 148 | 17 mL/min/kg | 1.1 h |  |  |  |
| CC(C)(F)C[C@H](N[C@@H](c1ccc(-c2ccc(S(C)(=O)=O)cc2)cc1)C(F)(F)F)C(=O)NC1CN(C(=O)NCc2ccccc2)CC1=O (stereo not given in full) | 667 | 36 | 15 nM | 53 |  |  |  |  |  |

Other lines, results leading:

| Ratio IC50 (Homo sapiens [1]) | Ratio IC50 (Homo sapiens [2]) | IC50 (Cathepsin K) | Ratio IC50 (Homo sapiens [3]) | clearance [4] | half-life [5] | remaining at 2 h (Rattus norvegicus) | half-life [6] | half-life [7] | Structure (SMILES) |
| --- | --- | --- | --- | --- | --- | --- | --- | --- | --- |
| 40 | 104 | 7.3 nM | 355 |  |  |  |  |  | CC(C)(F)C[C@H](N[C@@H](c1ccc(-c2ccc(S(C)(=O)=O)cc2)cc1)C(F)(F)F)C(=O)NC1CN(C(=O)Nc2ccccc2)CC1=O (stereo not given in full) |
| 197 | 14 | 2.9 nM | 188 |  |  |  |  |  | CC(C)(F)C[C@H](N[C@@H](c1ccc(-c2ccc(S(C)(=O)=O)cc2)cc1)C(F)(F)F)C(=O)NC1CN(C(=O)c2ccccc2)CC1=O (stereo not given in full) |
| 158 | 313 | 27 nM | 370 |  |  |  |  |  | CC(C)(F)C[C@H](N[C@@H](c1ccc(-c2ccc(S(C)(=O)=O)cc2)cc1)C(F)(F)F)C(=O)NC1CN(S(C)(=O)=O)CC1=O (stereo not given in full) |
| > 63 | 8 | 159 nM | 50 |  |  |  |  |  | CC(C)(F)C[C@H](N[C@@H](c1ccc(-c2ccc(S(C)(=O)=O)cc2)cc1)C(F)(F)F)C(=O)NC1CCCN(S(=O)(=O)Cc2ccccc2)CC1=O (stereo not given in full) |
| 40 | 104 | 7.3 nM | 355 |  |  |  |  |  | CC(C)(F)C[C@H](N[C@@H](c1ccc(-c2ccc(S(C)(=O)=O)cc2)cc1)C(F)(F)F)C(=O)NC1CN(C(N)=O)CC1=O (stereo not given in full) |
| 939 | 45 |  | > 1000 |  |  |  |  |  | CC(C)(F)C[C@H](N[C@@H](c1ccc(-c2ccc(S(C)(=O)=O)cc2)cc1)C(F)(F)F)C(=O)NC1CCCN(S(=O)(=O)c2ccccn2)CC1=O (stereo in doubt; 9) [listing 1 of 2 here] |
| 16 | 159 | 9.8 nM | 485 |  |  |  |  |  | CC(C)(F)C[C@H](N[C@@H](c1ccc(-c2ccc(S(C)(=O)=O)cc2)cc1)C(F)(F)F)C(=O)NC1CNCC1=O (stereo not given in full) |
|  |  | 0.2 nM |  | 2 mL/min/kg | 6 h |  |  |  | CC(C)(F)C[C@H](N[C@@H](c1ccc(-c2ccc(S(C)(=O)=O)cc2)cc1)C(F)(F)F)C(=O)NC1(C#N)CC1 [ODANACATIB] |
|  |  | 1.8 nM |  |  |  |  |  |  | CC(C)(F)C[C@H](N[C@@H](c1ccc(-c2ccc(S(C)(=O)=O)cc2)cc1)C(F)(F)F)C(=O)NC1CCCN(S(=O)(=O)c2ccccn2)CC1=O (stereo in doubt; 11) [listing 1 of 2 here] |
|  |  | 10 nM |  |  |  |  |  |  | CC(C)(F)C[C@H](N[C@@H](c1ccc(-c2ccc(S(C)(=O)=O)cc2)cc1)C(F)(F)F)C(=O)NC1CCCN(S(=O)(=O)c2ccccn2)CC1=O (stereo in doubt; 10) [listing 2 of 2 here] |
| 91 | 3.9 | 6.9 nM | 1 |  |  |  |  |  | CC(C)(F)C[C@H](N[C@@H](c1ccc(-c2ccc(S(C)(=O)=O)cc2)cc1)C(F)(F)F)C(=O)NC1CCN(c2ccccc2S(C)(=O)=O)CC1=O (stereo not given in full) |
| > 1000 | 10 | 9 nM | 364 |  |  |  |  |  | CCOC(=O)N1CCC(NC(=O)[C@H](CC(C)(C)F)N[C@@H](c2ccc(-c3ccc(S(C)(=O)=O)cc3)cc2)C(F)(F)F)C(=O)C1 (stereo not given in full) |
| 101 | 8 | 8.3 nM | 2 |  |  |  |  |  | CC(C)(F)C[C@H](N[C@@H](c1ccc(-c2ccc(S(C)(=O)=O)cc2)cc1)C(F)(F)F)C(=O)NC1CCN(c2ccccc2)CC1=O (stereo not given in full) |
| 617 | 114 | 16 nM | > 1000 |  |  |  |  |  | CC(C)(F)C[C@H](N[C@@H](c1ccc(-c2ccc(S(C)(=O)=O)cc2)cc1)C(F)(F)F)C(=O)NC1CCCN(S(C)(=O)=O)CC1=O (stereo not given in full) |
| 236 | 179 | 33 nM | 303 |  |  |  |  |  | CC(C)(F)C[C@H](N[C@@H](c1ccc(-c2ccc(S(C)(=O)=O)cc2)cc1)C(F)(F)F)C(=O)NC1CCCNCC1=O (stereo not given in full) |
|  |  | 2 nM |  | 46 mL/min/kg |  | 56% | 11 h | 0.6 h | CC(C)(F)C[C@H](N[C@@H](c1ccc(-c2ccc(S(C)(=O)=O)cc2)cc1)C(F)(F)F)C(=O)NC1CCCN(S(=O)(=O)c2ccccn2)CC1=O (stereo in doubt; 9) [listing 2 of 2 here] |
